Measurements taken from ChEMBL document CHEMBL1126119, “3',3'-Difluoro-3'-deoxythymidine: comparison of anti-HIV activity to 3'-fluoro-3'-deoxythymidine” (J Med Chem, 1992).

Columns and labels:
[1] = biological target: Human immunodeficiency virus type 1 reverse transcriptase (Human immunodeficiency virus 1, UniProt Q72547); experiment: Concentration required to inhibit HIV reverse transcriptase
MT4 [2] = experiment: Concentration required to reduce the number of viable cells in the untreated MT-4 cell culture; format: functional; settings: Homo sapiens, read-out: CD50 (the source's name)
Method in brief: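 Uninfected, untreated MT4 cell cultures were used. CD50 is the cytotoxic dose that reduces the number of viable cells by 50%.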

MT4 [3] = experiment: Concentration required to affect a 50% reduction in the cytopathic effect of HIV for MT-4 cells; format: functional; settings: Homo sapiens, read-out: ED50 (the source's name)
Method in brief: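 HIV-infected MT4 cell cultures were used. ED50 is the dose that gives a 50% reduction in the HIV-induced cytopathic effect.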

Row | SMILES | IC50 [1] [µM] | CC50 (MT4 [2]) [µM] | EC50 (MT4 [3]) [µM]
1 | Cc1cn([C@H]2CC(F)(F)[C@@H](CO)O2)c(=O)[nH]c1=O | 8.8 | 48.4 | 38.6
2 | Cc1cn([C@H]2CC[C@@H](CO)O2)c(=O)[nH]c1=O | < 0.05 | > 625 | 6
3 | Cc1cn([C@H]2C[C@H](F)[C@@H](CO)O2)c(=O)[nH]c1=O [ALOVUDINE] | < 0.05 | 0.197 | 0.001
4 | Cc1cn([C@H]2C[C@H](N=[N+]=[N-])[C@@H](CO)O2)c(=O)[nH]c1=O [ZIDOVUDINE] | 0.04 | 20 | 0.004
